Laboratory results reported in ChEMBL document CHEMBL4308915, “Synthesis of novel pyrazoline derivatives and the evaluation of death mechanisms involved in their antileukemic activity” (Bioorg Med Chem, 2019).
Active and inactive are the calls of the source. The rule behind the calls is not given here.

Columns and labels:
K562 [1] = assay: Induction of apoptosis in human K562 cells assessed as increase in caspase-3 expression at 55.7 uM after 12 hrs by flow cytometric analysis; assay type: functional, cell-based
[2] = Hemolytic activity in human RBC at 15 times IC50 relative to control; assay type: ADME, cell-based, Erythrocyte; conditions: red blood cells (erythrocytes), read-out: Activity
Summary of the method: (§1)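 RBC from healthy non-smoking volunteers incubated with increasing concentrations of the selected pyrazolines. Saline served as the 0% lysis control and distilled water as the 100% lysis control. Percent hemolysis calculated relative to these controls.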

Jurkat [3] = assay: Induction of apoptosis in human Jurkat cells at 33.7 uM after 12 hrs by Annexin-V FITC staining-based flow cytometry relative to control; assay type: functional
PBL = assay: Cytotoxicity against acute leukemia patient-derived PBL cells assessed as reduction in cell viability after 24 hrs; assay type: functional, cell-based; conditions: Homo sapiens
Summary of the method: (§2)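 Mononuclear cells from acute leukemia patient samples (peripheral blood or bone marrow, taken before first treatment at diagnosis or relapse) isolated by Ficoll-Hypaque.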

B16-F10 [4] = assay: Cytotoxicity against mouse B16F10 cells assessed as reduction in cell viability after 24 hrs by MTT assay; assay type: functional, cell-based; conditions: B16-F10, 24 h
Summary of the method: (§3)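 MTT viability after 24 h exposure. Cells seeded at 5x10^4 per well and tested at 1-100 µM. Optical density of untreated cells set as 100% viable. IC50 derived by curve fitting. PBMC from healthy non-smoking volunteers, isolated by Ficoll-Hypaque.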

[5] = Hemolytic activity in human RBC at 12 times IC50 relative to control; assay type: ADME, cell-based, Erythrocyte; conditions: red blood cells (erythrocytes), read-out: Activity; summary of the method: as §1
Jurkat [6] = assay: Induction of apoptosis in human Jurkat cells assessed as increase in chromatin condensation at 33.7 uM by acridine orange/ethidium bromide staining-based fluorescence microscopic analysis; assay type: functional, cell-based
[7] = Hemolytic activity in human RBC at 3 times IC50 relative to control; assay type: ADME, cell-based, Erythrocyte; conditions: red blood cells (erythrocytes), read-out: Activity; summary of the method: as §1
K562 [8] = assay: Induction of apoptosis in human K562 cells assessed as increase in FasR expression at 55.7 uM after 12 hrs by flow cytometric analysis relative to control; assay type: functional
[9] = Selectivity index, ratio of IC50 for human PBMC to IC50 for human Daudi cells after 24 hrs
Summary of the method: (§4)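 MTT viability after 24 h exposure to 1-100µM; untreated control OD taken as 100%. IC50 by curve fitting in each line and in PBMC from six healthy donors (Ficoll-Hypaque). SI = IC50 PBMC / IC50 tumor line; SI ≥5 high, 2–5 moderate, <2 low.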

[10] = Selectivity index, ratio of IC50 for human PBMC to IC50 for mouse B16F10 cells after 24 hrs; assay type: toxicity; conditions: PBMC versus B16F10 cells, read-out: Ratio IC50; summary of the method: as §4
K562 [11] = assay: Cytotoxicity against human K562 cells assessed as reduction in cell viability after 48 hrs by MTT assay; assay type: functional, cell-based; conditions: K562, 48 h
K562 [12] = assay: Cell cycle arrest in human K562 cells assessed as increase in accumulation at G0/G1 phase at 55.7 uM after 12 hrs by propidium iodide/RNAse staining based flow cytometric analysis relative to control; assay type: functional
Daudi [13] = assay: Cytotoxicity against human Daudi cells assessed as reduction in cell viability after 24 hrs by MTT assay; assay type: functional, cell-based; summary of the method: as §3
K562 [14] = assay: Induction of apoptosis in human K562 cells assessed as increase in loss of membrane integrity at 55.7 uM by acridine orange/ethidium bromide staining-based fluorescence microscopic analysis; assay type: functional, cell-based
[15] = Hemolytic activity in human RBC at 2 times IC50 relative to control; assay type: ADME, cell-based, Erythrocyte; conditions: red blood cells (erythrocytes), read-out: Activity; summary of the method: as §1
K562 [16] = assay: Induction of apoptosis in human K562 cells at 55.7 uM after 12 hrs by Annexin-V FITC staining-based flow cytometry relative to control; assay type: functional
K562 [17] = assay: Cytotoxicity against human K562 cells assessed as reduction in cell viability after 24 hrs by MTT assay; assay type: functional, cell-based; conditions: K562, 24 h; summary of the method: as §3
Jurkat [18] = assay: Induction of apoptosis in human Jurkat cells assessed as reduction in cells with intact mitochondrial membrane potential at 33.7 uM after 12 hrs by flow cytometric analysis relative to control; assay type: functional; design: scale not given: the % may be the effect or the level left
[19] = Hemolytic activity in human RBC at 1 time IC50 relative to control; assay type: ADME, cell-based, Erythrocyte; conditions: red blood cells (erythrocytes), read-out: Activity; summary of the method: as §1
K562 [20] = assay: Cytotoxicity against human K562 cells assessed as reduction in cell viability after 72 hrs by MTT assay; assay type: functional, cell-based; conditions: K562, 72 h
Jurkat [21] = assay: Induction of apoptosis in human Jurkat cells assessed as increase in caspase-3 expression at 33.7 uM after 12 hrs by flow cytometric analysis relative to control; assay type: functional
K562 [22] = assay: Induction of apoptosis in human K562 cells assessed as reduction in cells with intact mitochondrial membrane potential at 55.7 uM after 12 hrs by flow cytometric analysis relative to control; assay type: functional; design: scale not given: the % may be the effect or the level left
PBMC [23] = assay: Cytotoxicity against human PBMC assessed as reduction in cell viability after 24 hrs by MTT assay; assay type: cell-based
K562 [24] = assay: Induction of apoptosis in human K562 cells assessed as increase in membrane blebbing at 55.7 uM by acridine orange/ethidium bromide staining-based fluorescence microscopic analysis; assay type: functional, cell-based
Jurkat [25] = assay: Induction of apoptosis in human Jurkat cells assessed as increase in Bax expression at 33.7 uM after 12 hrs by flow cytometric analysis relative to control; assay type: functional
B16-F10 [26] = assay: Cytotoxicity against mouse B16F10 cells assessed as reduction in cell viability after 48 hrs by MTT assay; assay type: functional, cell-based; conditions: B16-F10, 48 h
Jurkat [27] = assay: Induction of apoptosis in human Jurkat cells assessed as decrease in survivin level at 33.7 uM after 12 hrs by flow cytometric analysis relative to control; assay type: functional
PBMC [28] = assay: Cytotoxicity against human PBMC assessed as reduction in cell viability after 48 hrs by MTT assay; assay type: cell-based
Jurkat [29] = assay: Cytotoxicity against human Jurkat cells assessed as reduction in cell viability after 48 hrs by MTT assay; assay type: functional, cell-based
PBMC [30] = assay: Cytotoxicity against human PBMC assessed as reduction in cell viability after 72 hrs by MTT assay; assay type: cell-based
[31] = Selectivity index, ratio of IC50 for human PBMC to IC50 for human Jurkat cells after 24 hrs; assay type: toxicity; conditions: PBMC versus Jurkat cells, read-out: Ratio IC50; summary of the method: as §4
Jurkat [32] = assay: Induction of apoptosis in human Jurkat cells assessed as increase in AIF release at 33.7 uM after 12 hrs by flow cytometric analysis relative to control; assay type: functional
K562 [33] = assay: Induction of apoptosis in human K562 cells assessed as increase in Bax expression at 55.7 uM after 12 hrs by flow cytometric analysis relative to control; assay type: functional
Homo sapiens = species on record: Homo sapiens; assay: (§5) Cytotoxicity against acute leukemia patient-derived bone marrow cells assessed as reduction in cell viability after 24 hrs; assay type: functional, cell-based; summary of the method: as §2
[34] = as §5; assay type: functional, cell-based; conditions: Homo sapiens; summary of the method: as §2
Jurkat [35] = assay: Cell cycle arrest in human Jurkat cells assessed as increase in accumulation at S phase at 33.7 uM after 12 hrs by propidium iodide/RNAse staining based flow cytometric analysis; assay type: functional
Daudi [36] = assay: Cytotoxicity against human Daudi cells assessed as reduction in cell viability after 48 hrs by MTT assay; assay type: functional, cell-based
[37] = Selectivity index, ratio of IC50 for human PBMC to IC50 for human K562 cells after 24 hrs; assay type: toxicity; conditions: PBMC versus K562 cells, read-out: Ratio IC50; summary of the method: as §4
K562 [38] = assay: Antiproliferative activity against human K562 cells assessed as reduction in KI-67 expression at 55.7 uM after 12 hrs by flow cytometric analysis; assay type: functional, cell-based
Jurkat [39] = assay: Induction of DNA fragmentation in human Jurkat cells assessed as increase in ladder formation at 33.7 uM after 12 hrs by ethidium bromide staining based agarose gel electrophoresis method; assay type: functional, cell-based
Jurkat [40] = assay: Induction of apoptosis in human Jurkat cells assessed as increase in membrane blebbing at 33.7 uM by acridine orange/ethidium bromide staining-based fluorescence microscopic analysis; assay type: functional, cell-based
Jurkat [41] = assay: Induction of apoptosis in human Jurkat cells assessed as increase in loss of membrane integrity at 33.7 uM by acridine orange/ethidium bromide staining-based fluorescence microscopic analysis; assay type: functional, cell-based
Jurkat [42] = assay: Induction of apoptosis in human Jurkat cells assessed as increase in FasR expression at 33.7 uM after 12 hrs by flow cytometric analysis relative to control; assay type: functional
Jurkat [43] = assay: Cytotoxicity against human Jurkat cells assessed as reduction in cell viability after 72 hrs by MTT assay; assay type: functional, cell-based
B16-F10 [44] = assay: Cytotoxicity against mouse B16F10 cells assessed as reduction in cell viability after 72 hrs by MTT assay; assay type: functional, cell-based; conditions: B16-F10, 72 h
Daudi [45] = assay: Cytotoxicity against human Daudi cells assessed as reduction in cell viability after 72 hrs by MTT assay; assay type: functional, cell-based
[46] = Hemolytic activity in human RBC at 9 times IC50 relative to control; assay type: ADME, cell-based, Erythrocyte; conditions: red blood cells (erythrocytes), read-out: Activity; summary of the method: as §1
Jurkat [47] = assay: Cytotoxicity against human Jurkat cells assessed as reduction in cell viability after 24 hrs by MTT assay; assay type: functional, cell-based; summary of the method: as §3
Jurkat [48] = assay: Antiproliferative activity against human Jurkat cells assessed as reduction in KI-67 expression at 33.7 uM after 12 hrs by flow cytometric analysis; assay type: functional, cell-based
K562 [49] = assay: Induction of apoptosis in human K562 cells assessed as decrease in survivin level at 55.7 uM after 12 hrs by flow cytometric analysis relative to control; assay type: functional
K562 [50] = assay: Induction of apoptosis in human K562 cells assessed as increase in chromatin condensation at 55.7 uM by acridine orange/ethidium bromide staining-based fluorescence microscopic analysis; assay type: functional, cell-based

COc1cc(C2=NN(C(C)=O)C(c3ccc4ccccc4c3)C2)cc(OC)c1OC (stereo not drawn)
Activity (K562 [1]): inactive | hemolysis at 15 times IC50 [2]: 6.4% | Activity (Jurkat [3]): 29.2% | Activity (PBL): Dose-dependent effect | IC50 (PBL): 27.7 to 139 µM | IC50 (B16-F10 [4]): 72.3 µM | hemolysis at 12 times IC50 [5]: 3.2% | Activity (Jurkat [6]): Active | hemolysis at 3 times IC50 [7]: 1.6% | Activity (K562 [8]): 34.3% | Ratio IC50 [9]: 10.7 | selectivity ratio at 24 h [10]: 6.9 | IC50 (K562 [11]): 21.9 µM | Activity (K562 [12]): 7.4% | IC50 (Daudi [13]): 46.2 µM | Activity (K562 [14]): Active | hemolysis at 2 times IC50 [15]: 1.5% | Activity (K562 [16]): 18.8% | IC50 (K562 [17]): 55.7 µM | Activity (Jurkat [18]): 41% | hemolysis at 1 times IC50 [19]: 1.9% | IC50 (K562 [20]): 15.5 µM | Activity (Jurkat [21]): 6.6% | Activity (K562 [22]): 26% | IC50 (PBMC [23]): 497 µM | Activity (K562 [24]): Active | Activity (Jurkat [25]): 20.5% | IC50 (B16-F10 [26]): 56.6 µM | Activity (Jurkat [27]): 21.4% | IC50 (PBMC [28]): 105 µM | IC50 (Jurkat [29]): 27.7 µM | IC50 (PBMC [30]): 55.3 µM | selectivity ratio at 24 h [31]: 14.7 | Activity (Jurkat [32]): 6% | Activity (K562 [33]): 16.8% | Activity (Homo sapiens): Dose-dependent effect | IC50 [34]: 16.2 to 44.6 µM | Activity (Jurkat [35]): inactive | IC50 (Daudi [36]): 20.2 µM | selectivity ratio at 24 h [37]: 8.9 | Activity (K562 [38]): Active | Activity (Jurkat [39]): Active | Activity (Jurkat [40]): Active | Activity (Jurkat [41]): Active | Activity (Jurkat [42]): 30.3% | IC50 (Jurkat [43]): 25.3 µM | IC50 (B16-F10 [44]): 23.3 µM | IC50 (Daudi [45]): 5.1 µM | hemolysis at 9 times IC50 [46]: 2.4% | IC50 (Jurkat [47]): 33.7 µM | Activity (Jurkat [48]): Active | Activity (K562 [49]): 22.2% | Activity (K562 [50]): Active
